Assay results from different studies.
Each line is one published result; the experiments were not run side by side.
Liver carboxylesterase: Liver carboxylesterase (Sus scrofa, UniProt Q29550)
ADORA3: Adenosine receptor A3 (ADORA3, Homo sapiens, UniProt P0DMS8)
MC1R: Melanocyte-stimulating hormone receptor (MC1R, Homo sapiens, UniProt Q01726)

`CCCCC[C@H](O)/C=C/[C@H]1[C@H](O)CC(=O)[C@@H]1CCCCCCC(=O)O` gave a Ki of > 28 µM (Liver carboxylesterase; enzyme activity; inhibitor; HPLC).
With `c1ccc(CCC2=NCCN2CCc2ccccc2)cc1` the Ki was > 10 µM (D(2) dopamine receptor (DRD2, Homo sapiens, UniProt P14416); ligand displacement; radioligand).
`CC(C)CCCC(C)N1CCCn2c1nc1c2c(=O)n(C)c(=O)n1C` (stereo not shown) has a Ki of 2.57 µM (ADORA3; ligand displacement; radioligand; cell membranes).
With `CCCC[C@H](NC(=O)[C@H](CO)NC(=O)[C@H](Cc1ccc(O)cc1)NC(=O)[C@H](CO)NC(C)=O)C(=O)N[C@@H](CCC(=O)O)C(=O)N[C@@H](Cc1c[nH]cn1)C(=O)N[C@@H](C)C(=O)N[C@@H](CCCNC(=N)N)C(=O)N[C@@H](Cc1c[nH]c2ccccc12)C(=O)NCC(=O)N[C@@H](CCCCN)C(=O)N1CCC[C@H]1C(=O)N[C@H](C(=O)NCC(=O)N[C@@H](CCCCN)C(=O)N[C@@H](CCCCN)C(=O)N[C@@H](CCCNC(=N)N)C(N)=O)C(C)C` the Ki was 0.0378 µM (MC1R; ligand displacement in cells; radioligand).
`CCCCC[C@H](O)/C=C/[C@H]1[C@H](O)CC(=O)[C@@H]1C/C=C\CCCC(=O)O` has a Ki of > 28 µM (Liver carboxylesterase; enzyme activity; inhibitor; HPLC; pH 7.4).
`CC(C)CC(C)N1CCCn2c1nc1c2c(=O)n(C)c(=O)n1C` (stereo not shown) has a Ki of > 10 µM (ADORA3; ligand displacement; radioligand; cell membranes).
`CCn1c(-c2nc3cc(C(=O)N4CCC[C@@H](N)C4)cc(OC)c3n2C)cc2cccnc21` has a Ki of 1580 µM (Protein-arginine deiminase type-2 (PADI2, Homo sapiens, UniProt Q9Y2J8); enzyme activity; inhibitor).
With `COC(=O)[C@H](CSC/C=C(\C)CC/C=C(\C)CCC=C(C)C)NC(=O)c1ccc(-c2ccccc2)cc1` the Ki was 190 µM (Liver carboxylesterase; enzyme activity; inhibitor; HPLC).
With `CNC(=O)[C@@]12C[C@@H]1[C@@H](n1cnc3c(NCc4cn(-c5ccc(F)c(N)c5)nn4)nc(Cl)nc31)[C@H](O)[C@@H]2O` the Ki was 0.0226 µM (ADORA3; ligand displacement; radioligand; cell membranes).
`C=CCN1CCCn2c1nc1c2c(=O)n(C)c(=O)n1C` gave a Ki of > 10 µM (ADORA3; ligand displacement; radioligand; cell membranes).
With `CC[C@H](C)[C@H](NC(=O)CN)C(=O)N[C@H](C(=O)N[C@@H](CC(N)=O)C(=O)N[C@H](C(=O)N[C@@H](CC(C)C)C(=O)N[C@@H](CCC(N)=O)C(=O)N[C@@H](CCCCN)C(=O)N[C@@H](Cc1ccc(O)cc1)C(=O)N[C@@H](Cc1ccc(O)cc1)C(=O)N[C@@H](CO)C(=O)N[C@@H](CCCNC(=N)N)C(=O)N[C@H](C(=O)N[C@@H](CCCNC(=N)N)C(=O)NCC(=O)NCC(=O)N[C@@H](CCCNC(=N)N)C(=O)N[C@@H](CO)C(=O)N[C@@H](C)C(=O)N[C@H](C(=O)N[C@@H](CC(C)C)C(=O)N[C@@H](CO)C(=O)N[C@H]1CSSC[C@@H](C(=O)N[C@@H](CCCNC(=N)N)C(=O)N[C@@H](CCCNC(=N)N)C(=O)N[C@@H](CCCCN)C(=O)N[C@@H](CCCCN)C(N)=O)NC(=O)[C@H](CO)NC(=O)[C@H](CCCCN)NC(=O)[C@H](CCCNC(=N)N)NC(=O)CNC(=O)[C@H](CCCNC(=N)N)NC(=O)[C@H]([C@@H](C)O)NC(=O)[C@H](CO)NC(=O)[C@H](CO)NC(=O)[C@H](CCCCN)NC(=O)CNC(=O)[C@H]([C@@H](C)CC)NC(=O)[C@H](CCC(N)=O)NC(=O)[C@H](CCC(=O)O)NC(=O)[C@H](CCC(=O)O)NC(=O)[C@H](CCCCN)NC(=O)[C@@H]2CCCN2C(=O)[C@H](CC(C)C)NC1=O)C(C)C)C(C)C)[C@@H](C)O)[C@@H](C)CC` the Ki was 0.198 µM (MC1R; ligand displacement in cells).
With `CCCCCC(C)N1CCCn2c1nc1c2c(=O)n(C)c(=O)n1C` (stereo not shown) the Ki was > 10 µM (ADORA3; ligand displacement; radioligand; cell membranes).
`NCCCC[C@H](NC(=O)[C@@H]1CCCN1C(=O)[C@@H]1CSSC[C@H](N)C(=O)N[C@@H](Cc2ccc(O)cc2)C(=O)N[C@@H](Cc2ccccc2)C(=O)N[C@@H](CCC(N)=O)C(=O)N[C@@H](CC(N)=O)C(=O)N1)C(=O)NCC(N)=O` has a Ki of 0.01 µM (Vasopressin V2 receptor (AVPR2, Homo sapiens, UniProt P30518); ligand displacement; radioligand; cell membranes).
With `CCCCCCN1CCCn2c1nc1c2c(=O)n(C)c(=O)n1C` the Ki was > 10 µM (ADORA3; ligand displacement; radioligand; cell membranes).
With `CCNC(=O)[C@H]1O[C@@H](n2cnc3c(N)nc(NN=C[C@H]4CCC=CO4)nc32)[C@H](O)[C@@H]1O` the Ki was 0.00451 µM (ADORA3; ligand displacement; radioligand).
For `CC/C=C\C/C=C\C/C=C\C/C=C\C/C=C\CCCC(=O)O`, the Ki was 0.34 µM (Liver carboxylesterase; enzyme activity; inhibitor; HPLC; pH 7.4).
`C=CN1CCCn2c1nc1c2c(=O)n(C)c(=O)n1C` has a Ki of > 10 µM (ADORA3; ligand displacement; radioligand; cell membranes).
The Ki of `C#CCNc1nc(Cl)nc2c1ncn2[C@H]1[C@H](O)[C@H](O)[C@]2(C(=O)NC)C[C@H]12` is reported as 0.0015 µM (ADORA3; ligand displacement; radioligand; cell membranes).
`O=C1c2ccccc2CCN1CCCCN1CCN(c2cccc(Cl)c2Cl)CC1` has a Ki of 3.45 µM (5-hydroxytryptamine receptor 1E (HTR1E, Homo sapiens, UniProt P28566); ligand displacement; radioligand).
